In ChEMBL document CHEMBL1135588, “Divalent and trivalent alpha-ketocarboxylic acids as inhibitors of protein tyrosine phosphatases” (J Med Chem, 2002) one finds IC50 data, which are given here for five compounds.

The target in test [1] is T1, Tyrosine-protein phosphatase non-receptor type 1 (Homo sapiens, UniProt P18031).
T1 sequence (P18031 whole entry): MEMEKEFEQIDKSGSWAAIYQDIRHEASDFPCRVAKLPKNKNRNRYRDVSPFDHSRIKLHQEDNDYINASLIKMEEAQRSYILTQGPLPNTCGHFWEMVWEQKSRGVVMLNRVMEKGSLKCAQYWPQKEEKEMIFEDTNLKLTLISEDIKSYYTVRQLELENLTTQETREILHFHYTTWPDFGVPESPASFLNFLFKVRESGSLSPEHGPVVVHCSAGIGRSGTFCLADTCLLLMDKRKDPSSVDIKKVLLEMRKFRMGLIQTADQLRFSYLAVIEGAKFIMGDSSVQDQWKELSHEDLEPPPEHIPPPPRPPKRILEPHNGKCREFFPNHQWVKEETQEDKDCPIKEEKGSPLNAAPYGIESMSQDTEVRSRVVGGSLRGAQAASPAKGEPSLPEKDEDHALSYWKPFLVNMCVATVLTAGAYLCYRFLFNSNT
The experiment in a line: Concentration required for 50% Inhibition of activity against Protein Tyrosine Phosphatases 1B.

The target of test [2] is Receptor-type tyrosine-protein phosphatase F (Homo sapiens, UniProt P10586). The experiment in a line: Concentration required for 50% Inhibition of activity against Protein-tyrosine phosphatase Lar. The method in brief:
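Yersinia PTPase and LAR, commercial enzymes. p-NPP at 2.5 mM; 1 mM EDTA, 100 mM NaCl, 100 mM acetate pH 5.5, 10% DMSO, 25 °C. Initial rates taken from hydrolysis followed at 420 nm, 10–120 s after mixing. IC50 obtained by Dixon analysis.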

By IC50 is commonly meant the concentration needed to halve the response being measured. Higher therefore signals a need for much substance.

Sequence of Receptor-type tyrosine-protein phosphatase F (P10586 whole entry): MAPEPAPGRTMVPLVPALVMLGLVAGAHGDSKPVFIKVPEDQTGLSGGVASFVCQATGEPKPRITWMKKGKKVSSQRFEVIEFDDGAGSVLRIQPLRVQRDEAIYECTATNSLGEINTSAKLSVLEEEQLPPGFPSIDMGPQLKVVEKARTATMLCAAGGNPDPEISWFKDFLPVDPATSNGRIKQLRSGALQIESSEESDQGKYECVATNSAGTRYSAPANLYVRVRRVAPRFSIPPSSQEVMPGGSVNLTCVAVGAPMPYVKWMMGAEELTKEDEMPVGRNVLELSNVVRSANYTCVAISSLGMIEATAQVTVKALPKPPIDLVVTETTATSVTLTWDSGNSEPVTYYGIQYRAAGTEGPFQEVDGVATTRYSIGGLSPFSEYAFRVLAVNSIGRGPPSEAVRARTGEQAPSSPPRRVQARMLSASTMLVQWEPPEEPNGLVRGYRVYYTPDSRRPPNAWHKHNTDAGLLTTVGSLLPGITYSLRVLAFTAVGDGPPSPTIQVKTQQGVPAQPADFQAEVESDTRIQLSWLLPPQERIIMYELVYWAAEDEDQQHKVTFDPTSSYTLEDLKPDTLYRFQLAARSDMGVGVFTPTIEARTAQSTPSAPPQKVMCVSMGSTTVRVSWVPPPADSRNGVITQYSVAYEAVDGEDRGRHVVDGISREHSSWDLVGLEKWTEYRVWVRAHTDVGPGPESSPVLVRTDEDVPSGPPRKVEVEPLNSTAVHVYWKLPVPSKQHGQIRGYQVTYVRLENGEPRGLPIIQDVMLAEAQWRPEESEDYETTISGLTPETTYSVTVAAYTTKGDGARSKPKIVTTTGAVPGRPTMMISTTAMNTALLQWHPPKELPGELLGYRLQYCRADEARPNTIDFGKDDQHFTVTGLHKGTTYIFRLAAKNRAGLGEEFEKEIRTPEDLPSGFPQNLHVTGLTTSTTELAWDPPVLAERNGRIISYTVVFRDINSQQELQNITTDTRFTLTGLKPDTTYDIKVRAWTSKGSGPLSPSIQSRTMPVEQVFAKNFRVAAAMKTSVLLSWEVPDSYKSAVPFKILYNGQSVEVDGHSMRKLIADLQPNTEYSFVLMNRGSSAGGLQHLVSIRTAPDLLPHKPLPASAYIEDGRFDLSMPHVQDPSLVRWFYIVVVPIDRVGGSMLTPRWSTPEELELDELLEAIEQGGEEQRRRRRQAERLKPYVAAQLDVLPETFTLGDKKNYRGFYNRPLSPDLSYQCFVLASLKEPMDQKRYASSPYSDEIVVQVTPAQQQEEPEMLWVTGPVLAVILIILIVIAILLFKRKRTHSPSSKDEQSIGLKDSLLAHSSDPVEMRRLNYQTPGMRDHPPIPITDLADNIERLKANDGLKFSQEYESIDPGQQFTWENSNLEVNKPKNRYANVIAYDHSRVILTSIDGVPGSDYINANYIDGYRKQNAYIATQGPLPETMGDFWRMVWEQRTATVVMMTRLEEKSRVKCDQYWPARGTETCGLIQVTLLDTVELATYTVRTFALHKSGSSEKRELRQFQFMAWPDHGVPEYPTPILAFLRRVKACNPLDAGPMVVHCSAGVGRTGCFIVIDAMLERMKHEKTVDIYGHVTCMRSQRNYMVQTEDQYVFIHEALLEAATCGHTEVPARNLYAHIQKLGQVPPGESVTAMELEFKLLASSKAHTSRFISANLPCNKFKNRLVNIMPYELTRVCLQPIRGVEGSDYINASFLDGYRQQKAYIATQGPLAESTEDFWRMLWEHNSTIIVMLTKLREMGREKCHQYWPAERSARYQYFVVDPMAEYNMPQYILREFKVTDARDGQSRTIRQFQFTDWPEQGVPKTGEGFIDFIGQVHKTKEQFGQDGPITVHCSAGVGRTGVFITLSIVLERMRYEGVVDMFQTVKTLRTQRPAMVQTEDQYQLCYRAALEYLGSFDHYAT

In the case of `O=C(O)C(=O)c1ccc(OCc2cccc(COc3ccc(C(=O)C(=O)O)cc3)c2)cc1`, the IC50 in test [1] was determined as 53 µM; in test [2], 120 µM. With `O=C(O)C(=O)c1ccc(OCc2ccc(COc3ccc(C(=O)C(=O)O)cc3)cc2)cc1`, the IC50 in test [1] turned out to be 2.7 µM; in test [2] it was 250 µM. In test [2], `O=C(O)C(=O)c1ccc(O)cc1` had an IC50 of 2300 µM. On to `O=C(O)C(=O)c1ccc(OCc2cc(COc3ccc(C(=O)C(=O)O)cc3)cc(COc3ccc(C(=O)C(=O)O)cc3)c2)cc1`, for which the IC50 was 13 µM in test [1] and 41 µM in test [2].

In the case of `O=C(O)C(=O)c1ccc(OCc2ccccc2COc2ccc(C(=O)C(=O)O)cc2)cc1`, the results for the IC50 in test [1] and in test [2] were 19 µM and 120 µM, respectively.
